Measured values from ChEMBL document CHEMBL4270482, “Cytotoxic Fusicoccane-Type Diterpenoids from Streptomyces violascens Isolated from Ailuropoda melanoleuca Feces” (J Nat Prod, 2017).
Where a name gives a salt, the structure may show the parent alone. Active and inactive are the calls of the source. No cut-off for these calls is given here.

Tests used:
BGC-823 [1] = experiment: Cytotoxicity against human BGC823 cells assessed as inhibition of growth at 200 uM incubated for 72 hrs by MTT assay; assay type: functional; conditions: for inhibition at 200 µM: BGC-823, 72 h
NCI-H460 [2] = experiment: Cytotoxicity against human NCI-H460 cells assessed as inhibition of growth at 200 uM incubated for 72 hrs by MTT assay; assay type: functional; conditions: for inhibition at 200 µM: NCI-H460, 72 h
HCT-116 [3] = experiment: Cytotoxicity against human HCT116 cells assessed as inhibition of growth at 200 uM incubated for 72 hrs by MTT assay; assay type: functional; conditions: for inhibition at 200 µM: HCT-116, 72 h
HeLa [4] = experiment: Cytotoxicity against human HeLa cells assessed as inhibition of growth at 200 uM incubated for 72 hrs by MTT assay; assay type: functional
SMMC-7721 [5] = experiment: Cytotoxicity against human SMMC7721 cells assessed as inhibition of growth at 200 uM incubated for 72 hrs by MTT assay; assay type: functional; conditions: for inhibition at 200 µM: SMMC-7721, 72 h
BGC-823 [6] = experiment: Cytotoxicity against human BGC823 cells assessed as inhibition of growth incubated for 72 hrs by MTT assay; assay type: functional, cell-based; conditions: BGC-823, 72 h
Procedure, shortened: (§1)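 Cells grown in RPMI-1640 or DMEM with 10% heat-inactivated FBS. Exposed to six concentrations (100, 33, 10, 3.3, 1.0, 0.33 μM) for 72 h at 37 °C. MTT (5 mg/mL, 10 μL) added for 4 h, then medium removed and DMSO added, absorbance read at 570 nm. IC50 is the concentration giving 50% lower absorbance than control. Mean ± SD of three independent experiments; adriamycin positive control.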

NCI-H460 [7] = experiment: Cytotoxicity against human NCI-H460 cells assessed as inhibition of growth incubated for 72 hrs by MTT assay; assay type: functional, cell-based; conditions: NCI-H460, 72 h; procedure, shortened: as §1
HCT-116 [8] = experiment: Cytotoxicity against human HCT116 cells assessed as inhibition of growth incubated for 72 hrs by MTT assay; assay type: functional, cell-based; conditions: HCT-116, 72 h; procedure, shortened: as §1
HeLa [9] = experiment: Cytotoxicity against human HeLa cells assessed as inhibition of growth incubated for 72 hrs by MTT assay; assay type: functional, cell-based; procedure, shortened: as §1
SMMC-7721 [10] = experiment: Cytotoxicity against human SMMC7721 cells assessed as inhibition of growth incubated for 72 hrs by MTT assay; assay type: functional, cell-based; conditions: SMMC-7721, 72 h; procedure, shortened: as §1
SMMC-7721 [11] = experiment: Cytotoxicity against human SMMC7721 cells assessed as inhibition of growth at 0.6 to 5.5 uM incubated for 24 hrs by MTT assay; assay type: functional, cell-based
Procedure, shortened: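 SMMC7721 viability measured by MTT after exposure to 0, 0.61, 1.83, 5.49 or 16.5 μM for 0, 24, 48 and 72 h. Vehicle-treated cells served as control. Mean ± SD, n = 3.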

SMMC-7721 [12] = experiment: Inhibition of cell adhesion of human SMMC7721 cells at 0.61 to 5.49 uM incubated for 1 hr by matrigel based assay; assay type: functional
Procedure, shortened: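 Wells coated overnight with Matrigel in 0.5% serum-free RPMI-1640, blocked with 2% BSA for 30 min and washed with PBS. SMMC7721 cells (2 × 10^4/well) added with 0.61, 1.83 or 5.49 μM and left to adhere for 1 h. Medium removed, 0.2% crystal violet applied for 10 min, dye dissolved in DMSO, OD read at 540 nm. Mean ± SD, n = 3.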

SMMC-7721 [13] = experiment: Inhibition of cell migration of human SMMC7721 cells incubated for 24 hrs by H and E staining based transwell chamber assay; assay type: functional
Procedure, shortened: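 Transwell migration: 4 × 10^5 SMMC7721 cells in RPMI-1640 with 0.1% FBS plus 0.61, 1.83 or 5.49 μM placed in upper chamber; lower chamber held RPMI-1640 with 10% FBS. Cells on the lower membrane surface fixed in paraformaldehyde for 30 min and stained with H&E for 5 min. Methods give 6 h, legend gives 24 h. Vehicle control; mean ± SD, n = 3.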

[14] = target: 72 kDa type IV collagenase (Homo sapiens) (UniProt P08253); experiment: Inhibition of MMP2 activity in human SMMC7721 cells incubated for 24 hrs by gelatin zymography; assay type: cell-based
Procedure, shortened: (§2)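 SMMC7721 cells (2 × 10^5/well) treated with 0.61, 1.83 or 5.49 μM for 24 h. Culture supernatants run on 10% SDS-PAGE containing 0.1% gelatin. Gels washed in 2.5% Triton X-100 (three 1-h washes), then incubated 36 h at 37 °C in 50 mM Tris-HCl, 10 mM CaCl2, 1 μM ZnCl2, 0.2 M NaCl, pH 7.6. Coomassie R250 stain; bands at 72 kDa (MMP-2) and 92 kDa (MMP-9) quantified by densitometry. Mean ± SD, n = 3.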

[15] = target: Matrix metalloproteinase-9 (Homo sapiens) (UniProt P14780); experiment: Inhibition of MMP9 activity in human SMMC7721 cells incubated for 24 hrs by gelatin zymography; assay type: cell-based; procedure, shortened: as §2
SMMC-7721 [16] = experiment: Inhibition of MMP2 protein expression in human SMMC7721 cells at […] to 5.49 uM incubated for 24 hrs by Western blot analysis; assay type: functional, cell-based
Procedure, shortened: (§3)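 SMMC7721 cells (5 × 10^5/well) treated with 0.61, 1.83 or 5.49 μM for 24 h, then lysed in RIPA buffer with protease inhibitors for 40 min on ice. Protein (60 μg) resolved on 10% SDS-PAGE and transferred to PVDF. Probed with MMP-2 or MMP-9 primary antibody and peroxidase-conjugated secondary, detected by chemiluminescence, normalized to GAPDH.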

SMMC-7721 [17] = experiment: Inhibition of MMP9 protein expression in human SMMC7721 cells at […] to 5.49 uM incubated for 24 hrs by Western blot analysis; assay type: functional, cell-based; procedure, shortened: as §3
SMMC-7721 [18] = experiment: Inhibition of MMP2 gene expression in human SMMC7721 cells at […] to 5.49 uM incubated for 24 hrs by real-time PCR analysis; assay type: functional, cell-based
Procedure, shortened: (§4)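 SMMC7721 cells (5 × 10^5/well) treated with 0.61, 1.83 or 5.49 μM for 24 h. Total RNA analysed by SYBR Green qPCR using MMP-2 and MMP-9 specific primers. Cycling: 95 °C for 10 min, then 44 cycles of 95 °C 10 s, 60 °C 20 s, 72 °C 20 s. GAPDH internal control.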

SMMC-7721 [19] = experiment: Inhibition of MMP9 gene expression in human SMMC7721 cells at […] to 5.49 uM incubated for 24 hrs by real-time PCR analysis; assay type: functional, cell-based; procedure, shortened: as §4

Sequence of 72 kDa type IV collagenase (Homo sapiens) (P08253 110-660 limits assumed): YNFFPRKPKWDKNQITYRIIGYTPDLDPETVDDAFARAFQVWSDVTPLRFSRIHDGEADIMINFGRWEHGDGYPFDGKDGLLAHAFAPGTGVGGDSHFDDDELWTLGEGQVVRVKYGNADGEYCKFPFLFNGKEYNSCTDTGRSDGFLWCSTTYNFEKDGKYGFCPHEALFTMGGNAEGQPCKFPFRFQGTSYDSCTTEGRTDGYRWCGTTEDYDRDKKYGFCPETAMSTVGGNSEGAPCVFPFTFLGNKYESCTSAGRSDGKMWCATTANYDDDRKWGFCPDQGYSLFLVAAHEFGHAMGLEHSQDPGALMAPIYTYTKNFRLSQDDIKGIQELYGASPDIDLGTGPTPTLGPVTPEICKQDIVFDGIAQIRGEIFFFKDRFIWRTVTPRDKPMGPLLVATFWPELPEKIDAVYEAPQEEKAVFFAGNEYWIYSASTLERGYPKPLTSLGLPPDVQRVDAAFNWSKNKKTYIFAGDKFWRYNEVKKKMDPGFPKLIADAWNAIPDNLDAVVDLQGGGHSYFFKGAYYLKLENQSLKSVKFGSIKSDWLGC
Sequence of Matrix metalloproteinase-9 (Homo sapiens) (P14780 whole entry): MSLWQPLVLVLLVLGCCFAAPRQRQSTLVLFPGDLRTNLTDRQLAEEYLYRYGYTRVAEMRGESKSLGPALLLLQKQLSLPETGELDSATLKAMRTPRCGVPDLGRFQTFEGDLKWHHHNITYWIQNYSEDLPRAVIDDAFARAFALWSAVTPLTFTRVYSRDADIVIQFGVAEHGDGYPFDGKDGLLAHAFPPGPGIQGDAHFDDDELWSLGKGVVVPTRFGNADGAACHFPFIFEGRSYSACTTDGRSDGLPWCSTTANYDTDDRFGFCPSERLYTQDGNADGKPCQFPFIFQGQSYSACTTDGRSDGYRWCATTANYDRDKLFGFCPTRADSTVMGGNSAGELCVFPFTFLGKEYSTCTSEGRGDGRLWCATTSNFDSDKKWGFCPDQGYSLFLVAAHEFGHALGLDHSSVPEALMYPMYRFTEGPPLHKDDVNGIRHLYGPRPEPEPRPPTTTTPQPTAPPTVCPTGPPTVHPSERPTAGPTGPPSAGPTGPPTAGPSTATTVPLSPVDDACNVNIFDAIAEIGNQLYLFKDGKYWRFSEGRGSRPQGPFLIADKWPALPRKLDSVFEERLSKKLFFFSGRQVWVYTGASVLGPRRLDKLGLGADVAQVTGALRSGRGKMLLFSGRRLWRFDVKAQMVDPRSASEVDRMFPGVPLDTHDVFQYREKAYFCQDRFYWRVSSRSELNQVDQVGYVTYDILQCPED

Structure (SMILES)	inhibition at 200 µM (BGC-823 [1]) [%]	inhibition at 200 µM (NCI-H460 [2]) [%]	inhibition at 200 µM (HCT-116 [3]) [%]	inhibition at 200 µM (HeLa [4]) [%]	inhibition at 200 µM (SMMC-7721 [5]) [%]	IC50 (BGC-823 [6]) [µM]	IC50 (NCI-H460 [7]) [µM]	IC50 (HCT-116 [8]) [µM]	IC50 (HeLa [9]) [µM]	IC50 (SMMC-7721 [10]) [µM]	also measured
CC(C)[C@H]1CC[C@]2(C)C[C@@H]3[C@H](CO)C[C@@H](O)[C@H]3[C@@](C)(O)C/C=C/12	90	90	90	90	90	> 100	> 100	> 100	> 100	> 100	–
CC(C)[C@H]1C[C@@H](O)[C@]2(C)C[C@@H]3[C@H](CO)C[C@@H](O)[C@H]3[C@@](C)(O)C/C=C/12	50	50	50	50	50	> 100	> 100	> 100	> 100	> 100	–
COc1cccc2c1C(=O)c1c(O)c3c(c(O)c1C2=O)C[C@@](O)(C(=O)CO)C[C@@H]3O[C@H]1C[C@H](N)[C@H](O)[C@H](C)O1 [DOXORUBICIN HYDROCHLORIDE]	–	–	–	–	–	1.5	1	1.4	–	2.2	–
CCCC(=O)[C@@H](C)[C@H]1O[C@@](O)([C@H](C)C(=O)OC[C@H](C)[C@H]2CC[C@]3(C)C[C@@H]4[C@H](CO)C[C@@H](O)[C@H]4[C@@](C)(O)C/C=C/23)[C@H](C)C[C@H]1C	–	–	–	–	–	10.5	3.5	5.8	7.6	9.6	Activity (SMMC-7721 [11]): inactive; inhibition (SMMC-7721 [12]): Active; inhibition (SMMC-7721 [13]): Dose-dependent effect; inhibition [14]: Dose-dependent effect; inhibition [15]: Dose-dependent effect; inhibition (SMMC-7721 [16]): Active; inhibition (SMMC-7721 [17]): Active; inhibition (SMMC-7721 [18]): Dose-dependent effect; inhibition (SMMC-7721 [19]): Dose-dependent effect
CCC(=O)[C@@H](C)[C@H]1O[C@@](O)([C@H](C)C(=O)OC[C@H](C)[C@H]2CC[C@]3(C)C[C@@H]4[C@H](CO)C[C@@H](O)[C@H]4[C@@](C)(O)C/C=C/23)[C@H](C)C[C@H]1C	–	–	–	–	–	7	4.1	6.7	6.7	8.9	–
CCC(=O)[C@@H](C)[C@H]1O[C@@](O)([C@@H](C)C(=O)OC[C@H](C)[C@H]2CC[C@]3(C)C[C@@H]4[C@H](CO)C[C@@H](O)[C@H]4[C@@](C)(O)C/C=C/23)[C@H](C)C[C@H]1C	–	–	–	–	–	9.5	6.1	8	9.3	14.1	–
CC(C)[C@H]1C[C@H](O)[C@]2(C)C[C@@H]3[C@H](CO)C[C@@H](O)[C@H]3[C@@](C)(O)C/C=C/12	50	50	50	50	50	> 100	> 100	> 100	> 100	> 100	–
CC(C)[C@@]1(O)CC[C@]2(C)C[C@@H]3[C@H](CO)C[C@@H](O)[C@H]3[C@@](C)(O)C/C=C\21	–	–	–	–	–	> 100	> 100	> 100	> 100	> 100	inhibition (BGC-823 [1]): inactive; inhibition (NCI-H460 [2]): inactive; inhibition (HCT-116 [3]): inactive; inhibition (HeLa [4]): inactive; inhibition (SMMC-7721 [5]): inactive
